This is a sample that favours compounds with a hit; in the whole collection about 1.7% have one here.
CAL PDZ FP-1 – untagged CAL PDZ binding inhibitors, primary screen, biochemical, fluorescence polarization, HTS; Golgi-associated PDZ and coiled-coil motif-containing protein (Homo sapiens), Q9HD26; purified CAL PDZ, TMR-peptide fluorescence polarization, 1 h; inhibition, % at 24.9 µM; 300,000 tested, 0.92% active; AID 602252, 2012;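 active = mean inhibition of at least 30% with at least half of replicates also reaching 30%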
PGC1a acetyl inh – inhibitors of PGC1a acetylation signal, primary screen, cell-based, U2OS, AlphaScreen, inhibitor mode; 350,000 tested, 0.17% active; inhibition, % at 15.6 µM; AlphaScreen anti-acetyl-lysine; with virally co-expressed GCN5 acetyltransferase; AID 651687, 2012;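 active = every replicate shows inhibition of at least 40%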
CAL PDZ FP-2 – CAL PDZ peptide-binding inhibitors, primary screen, biochemical, fluorescence polarization, Cer-tagged CAL PDZ, HTS; purified CAL PDZ, TMR-peptide fluorescence polarization, 1 h; Golgi-associated PDZ and coiled-coil motif-containing protein (Homo sapiens), Q9HD26; 330,000 tested, 0.02% active; inhibition, % at 20 µM;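 active = highest replicate inhibition of at least 40%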
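Material: tagged CAL PDZ domain; buffer or medium: 25 mM sodium phosphate pH 7.4, 150 mM NaCl, TCEP, IgG, Thesit; compound dosing: single point, 20 µM; schedule: 1 h incubation at room temperature before polarization reading; measured by: FP readout, S and P plane fluorescence; read-out basis: percent inhibition from loss of millipolarization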
miR122 inh – miR-122 Renilla sensor signal increase in Huh7, primary screen, miR-122 inhibitor project, cell-based, single point, plate reader | Huh7 miR-122 Renilla luciferase sensor, 48 h; neutral wells = 0, positive control = 100 | activation (reporter increase), % at 12.5 µM | 340,000 tested, 0.3% active | AID 602342, 2012;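 active = mean replicate activation score at least 90 and every replicate individually at or above 90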;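 note: higher luciferase means less miR-122 activity so hits act as miR-122 inhibitors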
CFTR F508del cor – F508del CFTR correction, initial screen, CFBE line, single point | CFBE cells, YFP halide quenching; stimulated with forskolin plus potentiator P3; % fluorescence drop versus neutral controls | 350,000 tested, 0.36% active | activity (quench increase), % at 7.58 µM;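 active = mean added fluorescence quench of at least 8% versus neutral control, with both replicates also reaching 8%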;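 note: cells transiently co-express mutant CFTR-F508del with the halide-sensitive YFP; corrector assay measuring rescue of mutant channel to the surface after 24 h compound exposure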
ARNT-TACC3 inh – disruptors of ARNT/TACC3 protein interaction, primary screen, biochemical, AlphaScreen, single concentration | Transforming acidic coiled-coil-containing protein 3 (Homo sapiens), Q9Y6A5 | AlphaScreen His-ARNT PAS-B/GST-TACC3 binding, luminescence; TACC3 fragment carries E629A point mutation | inhibition, % at 9.99 µM | 390,000 tested, 0.66% active;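 active = mean inhibition of replicates at least 50% and at least half of replicates each reaching 50%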
A number is an active result; 0 = inactive; - = no result shown; [ ] = dose if it differs, or a comment.

SMILES	CAL PDZ FP-1	PGC1a acetyl inh	CAL PDZ FP-2	miR122 inh	CFTR F508del cor	ARNT-TACC3 inh
CCNC(=O)[C@H]1[C@H](CO)[C@H]2Cn3c(ccc(/C=C/c4ccccc4)c3=O)[C@@H]1N2	-	0	-	0	0	0
Cc1cc2[nH]c3c4ccccc4nc(C)c3c2cc1C	0	-	0	0	0	0
O=C(C[C@@H]1C[C@@H]2c3cc(NC(=O)CC4CC4)ccc3O[C@@H]2[C@H](CO)O1)NCc1cccc(F)c1	-	0	-	0	0	0
CNC(=O)N/N=C(\N)c1ccccn1	0	0	0	0	0	0
O=c1oc2ccccc2c(O)c1Sc1c(O)c2ccccc2oc1=O	0	0	0	-	-	76
CSCC[C@H](NC(=O)OC(C)(C)C)C(=O)N/N=C/c1cccc2cccnc12	-	0	0	-	0	62
COCC(=O)N(C)C[C@@H]1Oc2ncc(C#Cc3cccnc3)cc2C(=O)N([C@H](C)CO)C[C@H]1C	-	0	-	113[16.7 µM]	0	0
CN(C)S(=O)(=O)c1ccc(NC(=O)CN2CCCCCC2)cc1	133	0	0	0	0	0
CO[C@H]1CN(C)C(=O)c2cc(NC(=O)Nc3cc(Cl)cc(Cl)c3)ccc2OC[C@H](C)NC[C@H]1C	-	0	-	0	0	-
C[C@]12c3[nH]c4cc(-c5ccco5)ccc4c3CCN1C(=O)[C@@H](CC(=O)NCCC1=CCCCC1)C[C@@H]2C(=O)N1CCCCC1	47.8	-	0	0	0	0
O=C(C[C@H]1C[C@@H]2c3cc(NC(=O)NC4CCCC4)ccc3O[C@@H]2[C@H](CO)O1)NCc1cccc(F)c1	-	0	-	0	0	0
CCCCCCC1CC(=O)NC(=S)N1 (stereo not given)	-	63	0	-	0	0
O=C(NC[C@@H]1CC[C@H]2[C@H](CN2C(=O)CN2CCOCC2)O1)NC1CCCCC1	-	-	-	-	0	-
COc1ccc(S(=O)(=O)Nc2ccc3c(c2)C(=O)N([C@H](C)CO)C[C@@H](C)[C@H](CN(C)Cc2ccc(Cl)c(Cl)c2)OCCCC[C@@H](C)O3)cc1	-	0	-	0	0	0
COC(=O)[C@]1(C)CCC[C@@]2(C)C3CC[C@@]4(C)C[C@]3(CCC21)CC(=O)N4 (stereo not given in full)	0	-	0	0	0	0
Cc1noc(C)c1COc1ccc(C(=O)OC(C)C(=O)Nc2ccc(S(=O)(=O)N3CCOCC3)cc2)cc1 (stereo not given)	54.2	-	0	-	-	0
Cn1nnnc1SCC(=O)NCc1cccs1	52.8	0	0	0	-	0
Cc1ccc(N2CCN(C(=O)CN3C(=O)c4ccccc4C3=O)CC2)cc1	0	0	0	0	-	0
C[C@H](CO)N1C[C@H](C)[C@@H](CN(C)C(=O)CCC(F)(F)F)OCCCC[C@H](C)Oc2ccc(NC(=O)CCCN(C)C)cc2C1=O	-	0	-	0	0	25
O=C(COC(=O)C1=COCCO1)Nc1ccc(Br)cc1Br	43	0	0	0	0	0
O=C(OCC(=O)N1CCOCC1)c1ccc(O)cc1	126.5	0	0	0	0	0
C/C=C/c1cccc(-c2nc(C(=O)NCc3ccncc3)cc3c2[C@H](CCO)N([S@@](=O)C(C)(C)C)C3)c1	-	0	-	-	0	52
CCOC(=O)C1=CN(CC)S(=O)(=O)NC1c1ccc(C(F)(F)F)cc1 (stereo not given)	0	0	0	0	0	0
CCC(=NC)C1=C(O)CC(c2ccccc2)CC1=O (stereo not given)	71	0	-	0	0	0
O=C(CN1CCN(S(=O)(=O)c2ccc(F)c(Cl)c2)CC1)N1CCc2ccccc2C1	0	-	0	-	16	0
SMILES	CAL PDZ FP-1	PGC1a acetyl inh	CAL PDZ FP-2	miR122 inh	CFTR F508del cor	ARNT-TACC3 inh
COc1ccc(OCC(=O)Nc2nc3c(s2)CCCC3)cc1	72	0	0	0	0	0
COc1ccc(-c2csc(NC(=S)NC(=O)/C=C/c3ccco3)n2)cc1Br	-	0	0	0	9.4	0
O=C(CC1CC1)N[C@@H]1CC[C@H](CCNS(=O)(=O)c2ccc(Cl)cc2)O[C@@H]1CO	-	0	-	-	0	0
C[C@@H]1CN([C@@H](C)CO)S(=O)(=O)c2ccc(C3=CCCCC3)cc2O[C@H]1CN(C)C(=O)CN(C)C	-	0	-	0	0	0
CC(C)[C@@H](C)NC(=O)N(C)C[C@H]1OCc2ccccc2-c2c(n(C)c3ccccc23)C(=O)N([C@H](C)CO)C[C@@H]1C	-	0	-	-	0	0
N#Cc1c(NC(=O)C2CC(c3c(F)cccc3Cl)=NO2)sc2c1CCC2 (stereo not given)	0	-	0	-	-	0
Cc1ccc(S(=O)(=O)N2CCOCC2)cc1NC(=O)CSc1n[nH]c(N)n1	0	-	0	-	17.7	0
CN1[C@@H]2c3ccc(-c4ccccc4F)c(=O)n3C[C@@H]2[C@@H](CO)[C@@H]1C(=O)NCc1ccc(F)cc1	-	-	-	0	0	0
O=C(CSc1cccc2cccnc12)N/N=C/c1cccc(O)c1	0	-	0	-	0	0
O=S(=O)(Nc1ccc(Cl)cn1)c1ccc(Cl)cc1	0	-	0	-	0	0
CCN1C(=O)[C@H]2[C@@H](c3ccc(-c4ccc(Cl)c(Cl)c4)c(OC)c3)N[C@@](C)(C(=O)OC)[C@H]2C1=O	0	0	0	0	0	0
COc1ccccc1C=NN1CCCCCC1	-	0	-	0	0	-
CC(=O)N1Cc2cc(C(=O)NCc3cc(F)cc(F)c3)nc(-c3cccc(C4=CCCC4)c3)c2[C@H]1CCO	-	0	-	-	0	-
CC(C)NC(=O)N(C)C[C@@H]1OCCCC[C@H](C)Oc2ccc(NC(=O)CCC(F)(F)F)cc2C(=O)N([C@H](C)CO)C[C@H]1C	-	0	-	0	0	-
Cc1cc(C)nc(S/C=C/C(=O)c2ccccc2F)n1	80	0	0	-	0	0
N#CC1c2ccccc2-c2ccccc2N1C(=O)c1ccccc1 (stereo not given)	-	0	-	98	11	-

High-throughput results deposited in PubChem by Broad Institute.
